In ChEMBL document CHEMBL1275379, “Indazolylpyrazolopyrimidine as highly potent B-Raf inhibitors with in vivo activity” (J Med Chem, 2010):
Activity calls are given as the source filed them. The rule behind the calls is not given here.

Experiments:
[1] = biological target: Rho-associated protein kinase 1 (Homo sapiens) (UniProt Q13464); assay: Inhibition of ROCK1 at 1 uM
[2] = Drug level in plasma of human A375 cells xenografted nude mouse at 25 mg/kg, po after 24 hrs; assay type: ADME, organism-based, A-375; set-up: dose 25 mg/kg, route oral; details: read-out: Drug uptake
[3] = biological target: Serine/threonine-protein kinase Nek2 (Homo sapiens) (UniProt P51955); assay: Inhibition of NEK2 at 1 uM
[4] = biological target: Protein kinase C alpha (Homo sapiens) (UniProt P17252); assay: Inhibition of PRKCA at 1 uM
[5] = biological target: Ribosomal protein S6 kinase beta-1 (Homo sapiens) (UniProt P23443); assay: Inhibition of RPS6B1 at 1 uM
[6] = tested on: Serine/threonine-protein kinase B-raf (Homo sapiens), P15056 [V600E]; assay: Inhibition of BRAF V600E mutant in human A375 cells assessed as reduction of ERK phosphorylation; assay type: cell-based; details: A-375
[7] = Volume of distribution at steady state in nude mouse; assay type: ADME, organism-based; details: in vivo, read-out: Vdss
[8] = Inhibition of RPS6K at 1 uM
[9] = tested on: Mus musculus; assay: Toxicity in human A375 cells xenografted nude mouse; assay type: organism-based, A-375; details: in vivo
[10] = AUC (infinity) in nude mouse at 10 mg/kg, po; assay type: ADME, organism-based; set-up: time infinity, dose 10 mg/kg, route oral; details: plasma
[11] = biological target: T1, Epidermal growth factor receptor (Homo sapiens, UniProt P00533); details: 1 uM
[12] = biological target: Vascular endothelial growth factor receptor 3 (Homo sapiens) (UniProt P35916); assay: Inhibition of FLT4 at 1 uM
[13] = biological target: Aurora kinase B (Homo sapiens) (UniProt Q96GD4); assay: Inhibition of AURKB at 1 uM
[14] = biological target: Protein kinase C delta type (Homo sapiens) (UniProt Q05655); assay: Inhibition of PRKCD at 1 uM
[15] = tested on: Mus musculus; assay: Inhibition of BRAF-mediated ERK phosphorylation in human A375 cells xenografted nude mouse at 10 mg/kg, po QD; assay type: functional, organism-based; set-up: dose 10 mg/kg; details: A-375
Procedure, shortened: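 Nude mice bearing A375 xenografts received an oral 10 mg/kg dose once daily. Tumours were taken from treated and untreated animals 6 h after the first dose, and ERK phosphorylation in tumour tissue was measured.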

[16] = biological target: Platelet-derived growth factor receptor beta (Homo sapiens) (UniProt P09619); assay: Inhibition of PDGFRB at 1 uM
[17] = biological target: MAP kinase-activated protein kinase 2 (Homo sapiens) (UniProt P49137); assay: Inhibition of MAPKAPK2 at 1 uM
[18] = biological target: T2, Mitogen-activated protein kinase 14 (Homo sapiens, UniProt Q16539); assay: Inhibition of MAPK14
[19] = Half life in nude mouse; assay type: ADME, organism-based; details: in vivo
[20] = biological target: Ephrin type-A receptor 1 (Homo sapiens) (UniProt P21709); assay: Inhibition of EPHA1 at 1 uM
[21] = biological target: Platelet-derived growth factor receptor alpha (Homo sapiens) (UniProt P16234); assay: Inhibition of PDGFRA at 1 uM
[22] = biological target: Tyrosine-protein kinase Yes (Homo sapiens, UniProt P07947); assay: Inhibition of YES1
[23] = Clearance in nude mouse; assay type: ADME, organism-based; details: in vivo
[24] = biological target: T3, Serine/threonine-protein kinase B-raf (Homo sapiens, UniProt P15056); assay: Inhibition of BRAF at 1 uM
[25] = biological target: RAC-alpha serine/threonine-protein kinase (Homo sapiens) (UniProt P31749); assay: Inhibition of AKT1 at 1 uM
[26] = biological target: Proto-oncogene tyrosine-protein kinase receptor Ret (Homo sapiens, UniProt P07949); assay: Inhibition of RET
[27] = Inhibition of MAP3K at 1 uM
[28] = biological target: Angiopoietin-1 receptor (Homo sapiens, UniProt Q02763); assay: Inhibition of TEK
[29] = biological target: RAF proto-oncogene serine/threonine-protein kinase (Homo sapiens, UniProt P04049); assay: Inhibition of C-raf
[30] = biological target: T3, Serine/threonine-protein kinase B-raf; assay: Inhibition of BRAF
[31] = biological target: Tyrosine-protein kinase JAK2 (Homo sapiens) (UniProt O60674); assay: Inhibition of JAK2 at 1 uM
[32] = Half life in human liver microsomes; assay type: ADME, Microsome
[33] = tested on: A-375; assay: Antitumor activity against human A375 cells xenografted in nude mouse assessed as tumor growth inhibition at 7.5 mg/kg, po; assay type: functional; details: read-out: TGI
Procedure, shortened: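 A375 xenografts in nude mice dosed orally once daily; n = 10 per arm; tumour size measured by caliper at set times; error shown as standard deviation.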

[34] = biological target: Fibroblast growth factor receptor 2 (Homo sapiens) (UniProt P21802); assay: Inhibition of FGFR2 at 1 uM
[35] = Inhibition of PRKA at 1 uM
[36] = biological target: Focal adhesion kinase 1 (PTK2) (Homo sapiens) (UniProt Q05397); assay: Inhibition of PTK2 at 1 uM
[37] = biological target: Serine/threonine-protein kinase Chk2 (Homo sapiens) (UniProt O96017); assay: Inhibition of CHEK2 at 1 uM
[38] = biological target: Mast/stem cell growth factor receptor Kit (Homo sapiens) (UniProt P10721); assay: Inhibition of KIT at 1 uM
[39] = biological target: Tyrosine-protein kinase ABL1 (Homo sapiens, UniProt P00519); assay: Inhibition of ABL1 at 1 uM
[40] = biological target: Proto-oncogene tyrosine-protein kinase Src (Homo sapiens) (UniProt P12931); details: 1 uM
[41] = biological target: T1, Epidermal growth factor receptor
[42] = biological target: Inhibitor of nuclear factor kappa-B kinase subunit beta (Homo sapiens) (UniProt O14920); assay: Inhibition of IKBKB at 1 uM
[43] = biological target: Receptor tyrosine-protein kinase erbB-2 (Homo sapiens) (UniProt P04626); assay: Inhibition of ERBB2 at 1 uM
[44] = biological target: Receptor-type tyrosine-protein kinase FLT3 (Homo sapiens) (UniProt P36888); assay: Inhibition of FLT3 at 1 uM
[45] = Drug level in tumor tissue of human A375 cells xenografted nude mouse at 25 mg/kg, po after 6 hrs; assay type: ADME, organism-based, Neoplasm, A-375; set-up: dose 25 mg/kg, route oral; details: read-out: Drug uptake
[46] = Drug level in tumor tissue of human A375 cells xenografted nude mouse at 25 mg/kg, po after 24 hrs; assay type: ADME, organism-based, Neoplasm, A-375; set-up: dose 25 mg/kg, route oral; details: read-out: Drug uptake
[47] = biological target: Cyclin-dependent kinase 2/cyclin A (Homo sapiens) (UniProt P24941+P20248+P78396); assay: Inhibition of CDK2/cyclin A at 1 uM; assay type: protein-complex assay
[48] = biological target: Aurora kinase A (Homo sapiens) (UniProt O14965); assay: Inhibition of AURKA at 1 uM
[49] = biological target: Glycogen synthase kinase-3 beta (Homo sapiens) (UniProt P49841); assay: Inhibition of GSK3B at 1 uM
[50] = biological target: T2, Mitogen-activated protein kinase 14; details: 1 uM

inhibition [1]: 3%
concentration at 24 h [2]: 0.06 µM
inhibition [3]: 6%
inhibition [4]: 9%
inhibition [5]: 5%
inhibition [6]: Active
Vd [7]: 4.7 L/kg
inhibition [8]: 14%
AUC(0-inf) [10]: 4000 ng·h/mL
inhibition [11]: 77%
inhibition [12]: 17%
inhibition [13]: 0%
inhibition [14]: 10%
inhibition [16]: 9%
inhibition [17]: -1%
IC50 [18]: 0.145 µM
half-life [19]: 3.5 h
inhibition [20]: 84%
inhibition [21]: 5%
IC50 [22]: 0.246 µM
clearance [23]: 23 mL/min/kg
inhibition [24]: 100%
inhibition [25]: 5%
IC50 [26]: 0.16 µM
inhibition [27]: 4%
IC50 [28]: 0.293 µM
IC50 [29]: 0.00852 µM
IC50 [30]: 0.00016 µM
inhibition [31]: -6%
half-life [32]: > 0.5 h
inhibition [34]: 66%
inhibition [35]: 18%
inhibition [36]: 15%
inhibition [37]: 7%
inhibition [38]: 9%
inhibition [39]: 70%
inhibition [40]: 77%
IC50 [41]: 0.173 µM
inhibition [42]: 5%
inhibition [43]: 37%
inhibition [44]: 23%
concentration at 6 h [45]: 6.6 µM
concentration at 24 h [46]: 6.1 µM
inhibition [47]: 4%
inhibition [48]: 7%
inhibition [49]: 35%
inhibition [50]: 81%
Compound: CN1C[C@@H]2C[C@H]1CN2c1cc(F)c(-c2ccnc3c(-c4cccc5[nH]ncc45)c(-c4ccncc4)nn23)c(F)c1
Activity [9]: Non-toxic
inhibition [15]: Active
inhibition in vivo at 7.5 mg/kg [33]: 39%
